Bioassay records deposited in PubChem by several laboratories.
Shown are actives, neighbours in structure and some others; about 2.9% of the full set was active somewhere.
SENP7 inh: SENP7 protease inhibitors, primary screen, biochemical, luminescence, uHTS; AID 434973, 2010; 330,000 tested, 1.5% active; inhibition, % at 5 µM; recombinant SENP7, Z-RLRGG-aminoluciferin luminescence, 40 min; Sentrin-specific protease 7 (Homo sapiens), Q9BQF6;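 active = inhibition above about 50% at the single test dose, limit read from the data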;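 note: plate controls were DMSO with enzyme for no effect and no enzyme buffer wells for full effect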
Target sequence (Q9BQF6 706-1050 limits assumed): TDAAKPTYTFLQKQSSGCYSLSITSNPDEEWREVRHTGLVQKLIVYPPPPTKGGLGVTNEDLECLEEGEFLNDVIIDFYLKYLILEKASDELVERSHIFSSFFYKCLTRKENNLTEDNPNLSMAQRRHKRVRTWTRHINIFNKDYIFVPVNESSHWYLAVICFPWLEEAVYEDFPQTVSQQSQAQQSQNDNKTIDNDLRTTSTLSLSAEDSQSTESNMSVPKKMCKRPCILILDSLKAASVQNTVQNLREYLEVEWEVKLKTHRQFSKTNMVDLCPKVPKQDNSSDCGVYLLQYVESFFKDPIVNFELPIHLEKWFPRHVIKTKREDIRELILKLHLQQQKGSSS
SENP6 inh: SENP6 protease inhibitors, primary screen, biochemical, luminescence, uHTS; Sentrin-specific protease 6 (Homo sapiens), Q9GZR1; Recombinant SENP6 catalytic domain, aminoluciferin luminescence; inhibition, % at 10 µM; 330,000 tested, 1.8% active;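 active = inhibition above about 50% at the single tested dose, limit read from the data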;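 note: plate controls were DMSO wells with enzyme for no effect and DMSO wells lacking enzyme for full effect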
SENP8 block-1: SENP8 protease inhibitors, primary screen, biochemical, luminescence. Sentrin-specific protease 8 (Homo sapiens), Q96LD8. purified SENP8, Z-RLRGG-aminoluciferin cleavage. inhibition, % at 10 µM. 330,000 tested, 1.2% active. AID 2540, 2010; in the data active = inhibition above about 50%
SENP1 FRET inh: human SENP1 catalytic domain inhibitors, primary screen, biochemical, FRET, uHTS. Sentrin-specific protease 1 (Homo sapiens), Q9P0U3. recombinant SENP1 catalytic domain, CyPet-SUMO1-YPet FRET cleavage. inhibition, % at 10 µM. 360,000 tested, 0.21% active. AID 624204, 2012;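 active = inhibition at least 30% at 10 µM, raw YFP signal under a set limit, fluorescence ratio 0.5 to 1.5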;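 note: 0% = enzyme with DMSO and 100% = no enzyme wells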
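system = hSENP1 catalytic domain, recombinant | reagent = SFCypet-SUMO1-SFYpet substrate at 25 nM | doses = one dose per compound, 10 µM, 0.5% DMSO | incubation = enzyme reaction for 50 min at room temperature, dark | measured by = FRET, CFP and YFP emission | controls = no-enzyme low, enzyme-DMSO high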
SENP8 block-2: human SENP8 protease inhibitors, primary screen, biochemical, fluorescence, Nedd8 protein substrate, uHTS | Sentrin-specific protease 8 (Homo sapiens), Q96LD8 | recombinant SENP8 | inhibition, % at 20 µM | 360,000 tested, 0.64% active; in the data active = inhibition mostly above about 40%, no sharp cut-off; inactive = mostly below about 27%
HSP90 inh: HSP90 inhibitors, primary screen, cell lysate, luminescence | Rabbit reticulocyte lysate, luciferase refolding luminescence, 3 h | inhibition, % at 5.6 µM | 290,000 tested, 0.91% active | AID 1789, 2009;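 active = inhibition above the screen-wide mean plus 3 SD, computed separately per campaign, cut at about 16% in these data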;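 note: 0% = DMSO wells and 100% = 60 µM geldanamycin wells; inhibitors lower the luminescence because luciferase stays unfolded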
SENP8 conf: SENP8 protease inhibitors, retest, confirmation, biochemical, luminescence, single concentration; shares compounds with SENP7 inh; Recombinant SENP8, Z-RLRGG-aminoluciferin luminescence, 60 min; inhibition, % at 12.5 µM; 6,200 tested, 40% active;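 active = mean inhibition across replicates above about 50%, limit read from the data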
SENP6 confirm: SENP6 protease inhibitors, confirmation, biochemical, luminescence, single concentration. 6,200 tested, 58% active. inhibition, % at 12.5 µM. recombinant SENP6, Z-RLRGG-aminoluciferin luminescence. shares compounds with SENP7 inh
SENP7 conf: SENP7 protease inhibitors, retest, confirmation, biochemical, luminescence, single concentration; shares compounds with SENP7 inh; recombinant SENP7, Z-RLRGG-aminoluciferin luminescence, 40 min; inhibition, % at 12.5 µM; 6,200 tested, 69% active
Casp3 select: caspase-3 protease inhibitors, confirmation, selectivity assay for SENP inhibitor project, biochemical, single concentration | inhibition, % at 12.5 µM | 6,200 tested, 60% active | purified caspase-3, Z-DEVD-aminoluciferin luminescence, 60 min | shares compounds with SENP7 inh;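 active = mean inhibition above about 50%, limit read from the data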;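 note: plate controls were enzyme with DMSO for no effect and wells without caspase-3 for full effect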
Target sequence (P42574 28-227 limits assumed): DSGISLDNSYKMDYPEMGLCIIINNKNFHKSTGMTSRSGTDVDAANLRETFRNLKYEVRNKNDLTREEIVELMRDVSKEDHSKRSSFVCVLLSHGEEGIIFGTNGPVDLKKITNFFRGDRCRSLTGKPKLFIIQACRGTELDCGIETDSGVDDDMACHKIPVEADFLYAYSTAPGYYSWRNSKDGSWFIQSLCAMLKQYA
Luc interf: interferes with luciferase luminescence in SENP counter-screen; inhibition, % at 12.5 µM; Pre-incubated SENP8/Z-RLRGG-aminoluciferin, luciferase luminescence interference; shares compounds with SENP7 inh; 6,200 tested, 39% active;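 active = mean inhibition above about 50% when retested at one dose, limit read from the data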;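 note: plate controls were DMSO wells with completed reaction for no effect and substrate without enzyme for full effect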
* = called active by the depositor.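 Rule for the calls, unless noted: active = mean inhibition above about 50% in the one-dose retest (limit read from the data); inactive = the rest.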

For Cc1c(N)cc(S(=O)(=O)O)cc1NC(=O)c1cccc([N+](=O)[O-])c1 the results were SENP1 FRET inh 5 and SENP8 block-2 8.
Screening COc1ccc(Cl)cc1C(=O)Nc1cccnc1Cl returned SENP7 inh 7, SENP6 inh 15, SENP8 block-1 -5, SENP1 FRET inh 0, SENP8 block-2 10 and HSP90 inh 1.
`Clc1ccc(-c2cn3c(n2)-c2ccccc2C3)cc1Cl` gave SENP7 inh 98*, SENP6 inh 94*, SENP8 block-1 93*, SENP1 FRET inh -1, SENP8 block-2 2, HSP90 inh 2, SENP8 conf 43, SENP6 confirm 84*, SENP7 conf 94*, Casp3 select 80* and Luc interf 38.
For CCCc1[nH]n(-c2nc3ccccc3s2)c(=O)c1C=NCC(C)C the results were SENP7 inh 4, SENP6 inh -4, SENP8 block-1 -4, SENP1 FRET inh 3, SENP8 block-2 33 and HSP90 inh 2.
Cc1ccc(/C=C2\Sc3ccccc3C2=O)s1 was read as SENP7 inh 96*, SENP6 inh 94*, SENP8 block-1 89*, SENP1 FRET inh -67, SENP8 block-2 -224, HSP90 inh -2, SENP8 conf 16, SENP6 confirm 86*, SENP7 conf 94*, Casp3 select 67* and Luc interf 65*.
CCCCN=C1NN=C(c2ccc(C)c(C)c2)CS1 was read as SENP7 inh -1, SENP6 inh -2, SENP8 block-1 -14, SENP1 FRET inh 2, SENP8 block-2 -10 and HSP90 inh -1.
For COc1ccccc1OCC(=O)N/N=C(\C)c1ccc2ccccc2c1 the results were SENP1 FRET inh 1 and SENP8 block-2 20.
`O=C(Nc1ccc2ccccc2c1)c1cccc(F)c1` gave SENP7 inh 73*, SENP6 inh 47, SENP8 block-1 60*, SENP1 FRET inh 3, SENP8 block-2 10, HSP90 inh -1, SENP8 conf 12, SENP6 confirm 59*, SENP7 conf 87*, Casp3 select 41 and Luc interf -1.
`Cc1ccc(S(=O)(=O)/N=C(/NNC(=O)c2cccc(Cl)c2)c2ccccc2)cc1` gave SENP7 inh 68*, SENP6 inh 78*, SENP8 block-1 49, SENP1 FRET inh 3, SENP8 block-2 10, HSP90 inh 3, SENP8 conf 14, SENP6 confirm 25, SENP7 conf 63*, Casp3 select 43 and Luc interf 45.
For Cc1nn(-c2ccccc2)c(C)c1/C=N/Nc1nc2ccccc2[nH]1 the results were SENP7 inh 75*, SENP6 inh 39, SENP8 block-1 74*, SENP1 FRET inh -7, SENP8 block-2 -294, HSP90 inh 7, SENP8 conf 84*, SENP6 confirm 84*, SENP7 conf 94*, Casp3 select 74* and Luc interf 83*.
Screening CC(C)(C)N(Cc1ccc2c(c1)OCO2)C(=O)/C=C\S(=O)c1ccccc1 (stereo not given) returned SENP1 FRET inh 1 and SENP8 block-2 12.
`CCOC(=O)CNC(=O)CSc1ncnc2c1cnn2-c1ccc(OC)cc1` gave SENP7 inh 35, SENP6 inh 70*, SENP8 block-1 68*, SENP1 FRET inh 0, SENP8 block-2 3, HSP90 inh 2, SENP8 conf 10, SENP6 confirm 47, SENP7 conf 32, Casp3 select 75* and Luc interf 12.
Screening COc1cc(Br)c(/C=C/c2ccc3cccc(O)c3n2)cc1OC returned SENP7 inh 5, SENP6 inh 11, SENP8 block-1 -9, SENP1 FRET inh 0, SENP8 block-2 -39 and HSP90 inh 1.
Screening Cc1nc(NC(=O)c2ccccc2O)sc1C returned SENP7 inh 54*, SENP6 inh 49, SENP8 block-1 34, SENP1 FRET inh 1, SENP8 block-2 -170, HSP90 inh 4, SENP8 conf -21, SENP6 confirm 39, SENP7 conf 38, Casp3 select 7 and Luc interf -4.
CN(C)/C=N/C(=S)Nc1ccc(Cl)c(Cl)c1 was read as SENP7 inh 38, SENP6 inh 60*, SENP8 block-1 13, SENP1 FRET inh 2, SENP8 block-2 18, HSP90 inh 1, SENP8 conf 62*, SENP6 confirm 61*, SENP7 conf 85*, Casp3 select 58* and Luc interf 9.
`COc1ccc(CC(=O)Nc2ccccc2C(=O)N2CCOCC2)cc1` gave SENP7 inh -11, SENP6 inh -10, SENP8 block-1 -12, SENP1 FRET inh -2, SENP8 block-2 2 and HSP90 inh 3.
